Active and inactive are the calls of the source. The rule behind the calls is not given here.
What was measured:
[1] = Inhibition of Saccharomyces cerevisiae alpha-glucosidase after 10 mins
Summary of the method: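 Yeast α-glucosidase, 25 mU/mL final, in 10 mM phosphate buffer pH 7.28, preincubated with test compound (DMSO) 5 min at 37 °C. p-NPG substrate 80 μM final; stopped after 10 min with 0.5 M Na2CO3; 4-nitrophenol read at 400 nm against DMSO control. Eight concentrations; triplicate, at least two runs; IC50 taken graphically from percent activity vs log concentration.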

[2] = system: Prunus dulcis; experiment: Inhibition of almond beta-glucosidase at 25 uM after 10 mins
Summary of the method: (§1)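 Enzyme 12.5 mU per sample in buffer: β-glucosidase, 50 mM sodium citrate pH 5.0; α-mannosidase, 10 mM sodium acetate pH 4.5; α-galactosidase, 50 mM potassium phosphate pH 6.5. Compound in DMSO at 25 µM, preincubated 5 min at 37 °C; substrate added at 80 μM final; stopped after 10 min with 1 M Na2CO3. Absorbance compared with DMSO control; triplicate.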

[3] = system: Canavalia ensiformis; experiment: Inhibition of Canavalia ensiformis alpha-mannosidase at 25 uM after 10 mins; summary of the method: as §1
[4] = biological target: Alpha-galactosidase (Coffea arabica) (UniProt Q42656); experiment: Inhibition of green coffee bean alpha-galactosidase at 25 uM after 10 mins; summary of the method: as §1
[5] = system: SH-SY5Y; experiment: Cytotoxicity against human SH-SY5Y cells after 2 hrs by MTT assay; format: functional, cell-based
Summary of the method: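 SH-SY5Y neuroblastoma cells exposed to compound at 5 μM and at a second concentration for 2 h. MTT (5 mg/mL in DMEM + 10% FBS) then added, 4 h at 37 °C. Supernatant removed, formazan dissolved in DMSO, absorbance read at 540 nm. Sextuplicate, repeated twice.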

Sequence of Alpha-galactosidase (Coffea arabica) (Q42656 16-378 limits assumed): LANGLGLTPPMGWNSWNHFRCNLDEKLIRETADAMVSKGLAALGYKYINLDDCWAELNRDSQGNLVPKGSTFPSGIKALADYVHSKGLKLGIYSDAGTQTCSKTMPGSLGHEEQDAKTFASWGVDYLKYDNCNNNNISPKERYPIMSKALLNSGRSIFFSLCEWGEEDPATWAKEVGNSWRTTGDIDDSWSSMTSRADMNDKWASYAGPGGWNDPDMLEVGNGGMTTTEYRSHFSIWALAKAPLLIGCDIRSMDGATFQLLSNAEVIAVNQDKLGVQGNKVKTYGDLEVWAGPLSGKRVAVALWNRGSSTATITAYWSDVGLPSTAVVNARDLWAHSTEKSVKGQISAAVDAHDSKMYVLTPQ

IC50 [1] [nM]	SMILES	other results
750	O=C1c2ccccc2C(=O)N1CCCCCCCCCCOc1c(Cl)cc(Cl)cc1[N+](=O)[O-]	inhibition [2]: inactive; inhibition [3]: inactive; inhibition [4]: inactive; inhibition [5]: inactive
1780	O=C1c2ccccc2C(=O)N1CCCCCCCCCCOc1ccccc1[N+](=O)[O-]	–
910	Cc1ccc(Cl)cc1OCCCCCCCCCCN1C(=O)c2ccccc2C1=O	–
520	O=C1c2ccccc2C(=O)N1CCCCCCCCCCOc1cc(Cl)c(Cl)cc1[N+](=O)[O-]	inhibition [2]: inactive; inhibition [3]: inactive; inhibition [4]: inactive; inhibition [5]: inactive
970	O=C1c2ccccc2C(=O)N1CCCCCCCCCCOc1ccc([N+](=O)[O-])cc1[N+](=O)[O-]	–
1320	Cc1cc([N+](=O)[O-])cc(C)c1OCCCCCCCCCCN1C(=O)c2ccccc2C1=O	–
830	O=C1c2ccccc2C(=O)N1CCCCCCCCCCOc1ccc([N+](=O)[O-])c(C(F)(F)F)c1	–
1080	O=C1c2ccccc2C(=O)N1CCCCCCCCCCOc1cccc([N+](=O)[O-])c1	–
650	Cc1cc([N+](=O)[O-])c(Cl)cc1OCCCCCCCCCCN1C(=O)c2ccccc2C1=O	inhibition [2]: inactive; inhibition [3]: inactive; inhibition [4]: inactive; inhibition [5]: inactive
2500	O=C1c2ccccc2C(=O)N1CCCCCCCCCCOc1ccccc1	–
1200	O=C1c2ccccc2C(=O)N1CCCCCCCCCCOc1ccc(Cl)cc1	–
3040	O=C1c2ccccc2C(=O)N1CCCCCCCCCOc1ccccc1	–
3250	Cc1cccc(C)c1OCCCCCCCCCCN1C(=O)c2ccccc2C1=O	–
1090	O=C1c2ccccc2C(=O)N1CCCCCCCCCCOc1cccc(Cl)c1	–
860	O=C1c2ccccc2C(=O)N1CCCCCCCCCCOc1ccc([N+](=O)[O-])cc1	–
6500	O=C1c2ccccc2C(=O)N1CCCCCCCCOc1ccccc1	–
1190	O=C1c2ccccc2C(=O)N1CCCCCCCCCCOc1ccc(Cl)cc1Cl	–
2100	Cc1ccc(OCCCCCCCCCCN2C(=O)c3ccccc3C2=O)cc1	–
475	O=C1c2ccccc2C(=O)N1CCCCCCCCCCOc1ccc(Cl)cc1[N+](=O)[O-]	inhibition [2]: inactive; inhibition [3]: inactive; inhibition [4]: inactive; inhibition [5]: inactive
1310	O=C1c2ccccc2C(=O)N1CCCCCCCCCCOc1ccc(C(F)(F)F)cc1[N+](=O)[O-]	–

Further lines, the compound ahead of its results:

SMILES	IC50 [1] [nM]	other results
O=C1c2ccccc2C(=O)N1CCOc1ccccc1	296000	–
O=C1c2ccccc2C(=O)N1CCOc1ccc(Cl)cc1	94000	–
Cc1cc(Cl)ccc1OCCCN1C(=O)c2ccccc2C1=O	8900	–
O=C1c2ccccc2C(=O)N1CCCCOc1ccccc1	33000	–
O=C1c2ccccc2C(=O)N1CCCOc1ccccc1	240000	–
O=C1c2ccccc2C(=O)N1CCCCCCCCCCOc1ccc(C(F)(F)F)cc1	830	–
OC[C@H]1NC[C@H](O)[C@@H](O)[C@@H]1O [DUVOGLUSTAT]	52000	–
O=C1c2ccccc2C(=O)N1CCCOc1ccc(Cl)c(Cl)c1	7550	–
O=C1c2ccccc2C(=O)N1CCCOc1ccc(Cl)cc1	59000	–
Cc1cc(Cl)ccc1OCCN1C(=O)c2ccccc2C1=O	14800	–
O=C1c2ccccc2C(=O)N1CCCCCCOc1ccccc1	10300	–
O=C1c2ccccc2C(=O)N1CCCOc1cccc(Cl)c1Cl	15000	–
Cc1cc(Cl)cc(C)c1OCCCN1C(=O)c2ccccc2C1=O	9500	–
Cc1cc(Cl)c([N+](=O)[O-])c(C)c1OCCCCCCCCCCN1C(=O)c2ccccc2C1=O	3600	–
Cc1cc(Cl)cc(C)c1OCCN1C(=O)c2ccccc2C1=O	13000	–
Cc1cc(Cl)cc(C)c1OCCCCCCCCCCN1C(=O)c2ccccc2C1=O	1340	–
O=C1c2ccccc2C(=O)N1CCCCCOc1ccccc1	20200	–
O=C1c2ccccc2C(=O)N1CCCCCCCCCCOc1ccc(Cl)c(Cl)c1	1000	–

Reference: ChEMBL document CHEMBL1212886, “New N-(phenoxydecyl)phthalimide derivatives displaying potent inhibition activity towards alpha-glucosidase” (Bioorg Med Chem, 2010)
